We go through 13 molecules from ChEMBL document CHEMBL1938355, “Antimycobacterial activities of 5-alkyl (or halo)-3'-substituted pyrimidine nucleoside analogs” (Bioorg Med Chem Lett, 2012).

Usually CC50 stands for the concentration giving 50% cytotoxicity. Higher therefore signals lower toxicity to the cells. What is called MIC50 is an inhibitory concentration at the 50% level, which refers to growth in some studies and to a panel of isolates in others. Read a low MIC50 as greater potency.

Data set [1] relates to Mycobacterium avium. Briefly: Antimycobacterial activity against Mycobacterium avium ATCC 25291 assessed as growth inhibition at 2 ug/ml by microplate alamar blue assay. The data set is classed as functional, Mycobacterium avium subsp. avium ATCC 25291. The conditions noted are these: read-out: GI.
Data set [2] deals with Mycobacterium tuberculosis. Description: Antimycobacterial activity against Mycobacterium tuberculosis H37Ra assessed as growth inhibition at 0.5 to 100 ug/ml by microplate alamar blue assay. The data set is classed as functional, organism-based. The method in brief: (§1)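 Strains obtained from ATCC. Tested by microplate alamar blue assay. Compounds made up as 10 mg/mL DMSO stocks, then serially diluted in 7H9GC medium. Final test concentrations were 100, 50, 25, 10, 5, 1 and 0.5, each in triplicate. Experiments were run twice, and mean percent growth inhibition is reported.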
On the technique in general: Resazurin is reduced to fluorescent resorufin, in cell work by metabolically active cells.

The test system of data set [3] is Mycobacterium avium. Briefly: Antimycobacterial activity against Mycobacterium avium ATCC 25291 assessed as growth inhibition at 0.5 to 100 ug/ml by microplate alamar blue assay. As to conditions: Mycobacterium avium subsp. avium ATCC 25291. The data set is classed as functional. The method, boiled down:
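M. avium ATCC 25291 (ATCC stock) in 7H9GC medium, microplate alamar blue read-out. Compounds dissolved in DMSO at 10 mg/mL (stock), diluted in medium to final 100, 50, 25, 10, 5, 1 and 0.5 µg/mL, each in triplicate. Two independent experiments; mean percent growth inhibition reported, SD within 10% of mean.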

Data set [4] has as its system Huh-7. Description: Cytotoxicity against human HuH7 cells up to 100 ug/ml by XTT assay. The data set is classed as cell-based. Background: Tetrazolium dyes change colour on reduction, which living cells bring about.
Data set [5] is described as follows: Cytotoxicity against human HuH7 cells by XTT assay. The format is cell-based, Huh-7.
Data set [6] relates to Huh-7. Description: Cytotoxicity against human HuH7 cells up to 100 ug/ml by [3H]thymidine incorporation assay. The format is cell-based.
Data set [7] is described as follows: Cytotoxicity against human HuH7 cells by [3H]thymidine incorporation assay. The data set is classed as cell-based, Huh-7. On the technique in general: Incorporation of labelled thymidine or its analogues reports DNA synthesis.
For data set [8], the system named is Mycobacterium avium. Description: Antimycobacterial activity against Mycobacterium avium ATCC 25291 assessed as growth inhibition at 100 ug/ml by microplate alamar blue assay. The format is functional, Mycobacterium avium subsp. avium ATCC 25291. As to conditions: read-out: GI. The method in brief:
as §1

For data set [9], the system named is Mycobacterium avium. Description: Antimycobacterial activity against Mycobacterium avium ATCC 25291 assessed as growth inhibition at 50 ug/ml by microplate alamar blue assay. The format is functional, Mycobacterium avium subsp. avium ATCC 25291. As to conditions: read-out: GI. The method, boiled down:
as §1

The subject of data set [10] is Mycobacterium avium. Briefly: Antimycobacterial activity against Mycobacterium avium ATCC 25291 assessed as growth inhibition at 10 ug/ml by microplate alamar blue assay. The conditions noted are these: read-out: GI. The data set is classed as functional, Mycobacterium avium subsp. avium ATCC 25291. The method, boiled down: as §1
Data set [11] has as its system Mycobacterium tuberculosis. Description: Antimycobacterial activity against Mycobacterium tuberculosis H37Ra by microplate alamar blue assay. The format is functional.
The subject of data set [12] is Mycobacterium avium. Description: Antimycobacterial activity against Mycobacterium avium ATCC 25291 by microplate alamar blue assay. The format is functional, Mycobacterium avium subsp. avium ATCC 25291.
Data set [13] relates to Mycobacterium tuberculosis. Description: Antimycobacterial activity against Mycobacterium tuberculosis H37Ra assessed as growth inhibition at 100 ug/ml by microplate alamar blue assay. The data set is classed as functional. The conditions noted are these: read-out: GI. The method, boiled down: as §1
Data set [14] relates to Mycobacterium tuberculosis. Briefly: Antimycobacterial activity against Mycobacterium tuberculosis H37Ra assessed as growth inhibition at 50 ug/ml by microplate alamar blue assay. The conditions noted are these: read-out: GI. The data set is classed as functional. The method in brief:
as §1

In data set [15] the test system is Mycobacterium tuberculosis. Briefly: Antimycobacterial activity against Mycobacterium tuberculosis H37Ra assessed as growth inhibition at 10 ug/ml by microplate alamar blue assay. The data set is classed as functional. The conditions noted are these: read-out: GI. The method, boiled down: as §1
Data set [16] has as its system Mycobacterium tuberculosis. Description: Antimycobacterial activity against Mycobacterium tuberculosis H37Ra assessed as growth inhibition at 15 to 20 ug/ml by microplate alamar blue assay. The data set is classed as functional.
Data set [17] relates to Mycobacterium tuberculosis. Description: Antimycobacterial activity against Mycobacterium tuberculosis H37Ra assessed as growth inhibition at 5 ug/ml by microplate alamar blue assay. As to conditions: read-out: GI. The data set is classed as functional. The method in brief:
as §1

Data set [18] concerns Mycobacterium tuberculosis. Briefly: Antimycobacterial activity against Mycobacterium tuberculosis H37Ra assessed as growth inhibition at 0.5 to 1 ug/ml by microplate alamar blue assay. The data set is classed as functional. The method in brief:
as §1

The structures appear in SMILES notation. Values after ≈ are worked out from the molar mass of the structure shown. Active and inactive are the calls of the source. The rule behind the calls is not given here.

For `CC[C@H]1OC(=O)[C@H](C)[C@@H](O[C@H]2C[C@@](C)(OC)[C@@H](O)[C@H](C)O2)[C@H](C)[C@@H](O[C@@H]2O[C@H](C)C[C@H](N(C)C)[C@H]2O)[C@](C)(OC)C[C@@H](C)C(=O)[C@H](C)[C@@H](O)[C@]1(C)O` [CLARITHROMYCIN], the inhibition of growth at 2 µg/mL in the data set on Mycobacterium avium [1] is 100%.
`[N-]=[N+]=N[C@H]1C[C@H](n2cc(F)c(=O)[nH]c2=O)O[C@@H]1CO`: the “growth inhibition (GI)” value (in [2]; in the data set on Mycobacterium avium [3]) was “inactive” in each case. Also, the Activity result in the data set on Huh-7 [4] and with Huh-7 [6] was “Non-toxic” throughout. Moreover, the CC50 in data set [5] and in data set [7] was > 100 µg/mL throughout.
Regarding `CCc1cn([C@H]2CC[C@@H](CO)O2)c(=O)[nH]c1=O`, the “growth inhibition (GI)” value (in [2]; in the data set with Mycobacterium avium [3]) was “inactive” each time. For the same molecule, the Activity result in the data set on Huh-7 [4] and in the data set on Huh-7 [6] was “Non-toxic” each time. Moreover, the CC50 in data set [5] and in data set [7] was > 100 µg/mL each time.
Turning to `CCc1cn([C@H]2C[C@@H](O)[C@@H](CO)O2)c(=O)[nH]c1=O`, the “growth inhibition (GI)” value (in data set [2]; with Mycobacterium avium [3]) was “inactive” throughout. Also, the Activity result in the data set with Huh-7 [4] and with Huh-7 [6] was “Non-toxic” throughout. The CC50 in data set [5] and in data set [7] was > 100 µg/mL in each case.
As to `Cc1cn([C@H]2C[C@H](N)[C@@H](CO)O2)c(=O)[nH]c1=O` [3-AMINO- 3-DEOXYTHYMIDINE], the “growth inhibition (GI)” value (in data set [2]; with Mycobacterium avium [3]) was “inactive” each time. Besides, the Activity entry in the data set with Huh-7 [4] and with Huh-7 [6] was “Non-toxic” each time. For the same molecule, the CC50 in data set [5] and in [7] was > 100 µg/mL throughout.
Turning to `CCc1cn([C@H]2C[C@H](F)[C@@H](CO)O2)c(=O)[nH]c1=O`, the “growth inhibition (GI)” value (in [2]; in the data set with Mycobacterium avium [3]) was “inactive” in each case. Further, the Activity entry in the data set with Huh-7 [4] and in the data set on Huh-7 [6] was “Non-toxic” each time. In addition, the CC50 in [5] and in data set [7] was > 100 µg/mL each time.
For the molecule `CCc1cn([C@H]2C[C@H](N=[N+]=[N-])[C@@H](CO)O2)c(=O)[nH]c1=O`, the inhibition of growth at 100 µg/mL with Mycobacterium avium [8] came to 100%; in data set [13], 60%. Besides, the inhibition of growth at 50 µg/mL (in the data set with Mycobacterium avium [9]; in data set [14]) was 60% each time. Besides, the inhibition of growth at 10 µg/mL (in the data set with Mycobacterium avium [10]; in [15]) was 50% in each case. Besides, the Activity entry in the data set with Huh-7 [4] and with Huh-7 [6] was “Non-toxic” throughout. The CC50 in data set [5] and in data set [7] was > 100 µg/mL in each case. In addition, the MIC50 (in data set [11]; against Mycobacterium avium [12]) was 10 µg/mL (≈ 35.6 µM) each time.
Take `N[C@@H]1CONC1=O` [CYCLOSERINE]: the “growth inhibition (GI)” value in data set [16] is reported as 80%. The inhibition of growth at 5 µg/mL in data set [17] amounted to 50%. The inhibition of growth at 100 µg/mL in the data set on Mycobacterium avium [8] was determined as 100%. For the same molecule, the inhibition of growth at 50 µg/mL (with Mycobacterium avium [9]; in data set [14]) was 100% each time. The inhibition of growth at 10 µg/mL worked out at 15% in the data set with Mycobacterium avium [10] and 60% in [15]. The molecule further showed an MIC50 in [11] of 5 µg/mL (≈ 49 µM).
Consider `[N-]=[N+]=N[C@H]1C[C@H](n2cc(Br)c(=O)[nH]c2=O)O[C@@H]1CO`, for which the “growth inhibition (GI)” value in the data set on Mycobacterium avium [3] was “inactive”. Besides, the Activity result with Huh-7 [4] and in the data set with Huh-7 [6] was “Non-toxic” throughout. Further, the CC50 in [5] and in [7] was > 100 µg/mL in each case. Also, the inhibition of growth at 100 µg/mL in [13] stood at 30%.
With `CCc1cn([C@H]2C[C@H](I)[C@@H](CO)O2)c(=O)[nH]c1=O`, the “growth inhibition (GI)” value (in data set [2]; in the data set on Mycobacterium avium [3]) was “inactive” throughout. Besides, the Activity entry in the data set on Huh-7 [4] and with Huh-7 [6] was “Non-toxic” throughout. Further, the CC50 in data set [5] and in [7] was > 100 µg/mL in each case.
Consider `[N-]=[N+]=N[C@H]1C[C@H](n2cc(Cl)c(=O)[nH]c2=O)O[C@@H]1CO`, for which the “growth inhibition (GI)” value in the data set with Mycobacterium avium [3] was “inactive”. In addition, the Activity result in the data set with Huh-7 [4] and in the data set with Huh-7 [6] was “Non-toxic” each time. The CC50 in data set [5] and in data set [7] was > 100 µg/mL in each case. The inhibition of growth at 100 µg/mL in [13] came to 50%.
As for `O=c1[nH]c(=O)n([C@H]2C[C@H](F)[C@@H](CO)O2)cc1C(F)(F)F`, the “growth inhibition (GI)” value in data set [2] is “inactive”. For the same molecule, in the data set with Mycobacterium avium [8], the inhibition of growth at 100 µg/mL amounted to 25%. Further, the Activity result in the data set with Huh-7 [4] and with Huh-7 [6] was “Non-toxic” in each case. For the same molecule, the 50% cytotoxic concentration (CC50) in [5] and in data set [7] was > 100 µg/mL each time.
With `CO[C@H]1/C=C/O[C@@]2(C)Oc3c(C)c(O)c4c(O)c(c(/C=N/N5CCN(C)CC5)c(O)c4c3C2=O)NC(=O)/C(C)=C\C=C\[C@H](C)[C@H](O)[C@@H](C)[C@@H](O)[C@@H](C)[C@H](OC(C)=O)[C@@H]1C` [RIFAMPIN], the “growth inhibition (GI)” value in [18] is recorded as 100%. The inhibition of growth at 2 µg/mL with Mycobacterium avium [1] is 90%.
